Reference: ChEMBL document CHEMBL1145648, “Antibacterial activity in serum of the 3,5-diamino-piperidine translation inhibitors” (Bioorg Med Chem Lett, 2008)
≈ marks a conversion by molar mass, not a printed value.

Key:
Type in all cases: functional
Escherichia coli [1] = assay: Inhibition of transcription-translation activity in Escherichia coli
How it was run: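 Coupled in vitro transcription–translation using E. coli extracts; IC50 in µM.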

Pseudomonas aeruginosa [2] = assay: Antibacterial activity against Pseudomonas aeruginosa ATCC 27853 by microdilution method
How it was run: (§1)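 MIC (µg/ml) by broth microdilution in Mueller Hinton medium per NCCLS guidance; E. coli ATCC 25922 and P. aeruginosa ATCC 27853.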

Escherichia coli [3] = assay: Antibacterial activity against Escherichia coli ATCC 25922 by microdilution method; how it was run: as §1
Pseudomonas aeruginosa [4] = assay: Antibacterial activity against Pseudomonas aeruginosa by agar dilution method
How it was run: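 Agar dilution susceptibility testing on Mueller Hinton agar, performed by Fujisawa Pharmaceuticals; MIC50/80/90 denote concentration inhibiting that percent of isolates.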

Escherichia coli [5] = assay: Antibacterial activity against Escherichia coli ATCC 25922 by microdilution method in presence of serum
How it was run: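 Broth microdilution in MH medium per NCCLS, run with and without 50% mouse serum; MIC (µg/ml) in serum reported as fold shift relative to serum-free MIC; strains E. coli ATCC 25922 and P. aeruginosa ATCC 27853.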

Cl.N[C@@H]1C[C@H](N)CN(c2nc(N3C[C@H](N)C[C@H](N)C3)c3[nH]c(Nc4ccc(NC(=O)c5ccc6cccnc6c5O)cc4)nc3n2)C1
IC50 (Escherichia coli [1]): 0.4 µM
MIC (Pseudomonas aeruginosa [2]): 16 µg/mL
MIC (Escherichia coli [3]): 8 µg/mL

Cl.N[C@@H]1C[C@H](N)CN(c2cc(Nc3ccc(NC(=O)c4cnc5ccccc5c4O)cc3)cc(N3C[C@H](N)C[C@H](N)C3)n2)C1
IC50 (Escherichia coli [1]): 2.2 µM
MIC (Pseudomonas aeruginosa [2]): ≤ 0.5 µg/mL
MIC (Escherichia coli [3]): ≥ 64 µg/mL

Cl.N[C@@H]1C[C@H](N)CN(c2nc(Nc3ccc(NC(=O)c4cc(Cl)ccc4O)c(O)c3)nc(N3C[C@H](N)C[C@H](N)C3)n2)C1
IC50 (Escherichia coli [1]): 9 µM
MIC (Pseudomonas aeruginosa [2]): 1 µg/mL
MIC (Escherichia coli [3]): 4 µg/mL

Cl.N[C@@H]1C[C@H](N)CN(c2nc(N3C[C@H](N)C[C@H](N)C3)c(Cl)c(Nc3ccc(NC(=O)c4ccc5ccccc5c4O)cc3)c2Cl)C1
IC50 (Escherichia coli [1]): 14 µM
MIC (Pseudomonas aeruginosa [2]): 1 µg/mL
MIC (Escherichia coli [3]): 2 µg/mL

CCn1cc(C(=O)Nc2ccc(Nc3nc(N4C[C@H](N)C[C@H](N)C4)nc(N4C[C@H](N)C[C@H](N)C4)n3)cc2)c(=O)c2cnc(N3CCNCC3)nc21.Cl
IC50 (Escherichia coli [1]): 0.9 µM
MIC (Pseudomonas aeruginosa [2]): 1 µg/mL
MIC (Escherichia coli [3]): 32 µg/mL

CCn1cc(C(=O)Nc2ccc(Nc3nc(N4C[C@H](N)C[C@H](N)C4)nc(N4C[C@H](N)C[C@H](N)C4)n3)cc2)c(=O)c2cc(F)c(N3CCNCC3)cc21.Cl
IC50 (Escherichia coli [1]): 2 µM
MIC (Pseudomonas aeruginosa [2]): 1 µg/mL
MIC (Escherichia coli [3]): ≤ 0.5 µg/mL

Cl.N[C@@H]1C[C@H](N)CN(c2nc(Nc3ccc(NC(=O)c4cn(C5CC5)c5cc(N6CCNCC6)c(F)cc5c4=O)cc3)nc(N3C[C@H](N)C[C@H](N)C3)n2)C1
IC50 (Escherichia coli [1]): 0.4 µM
MIC (Pseudomonas aeruginosa [2]): 2 µg/mL
MIC (Escherichia coli [3]): 64 µg/mL

CCN1CCN(c2cc3c(cc2F)c(=O)c(C(=O)Nc2ccc(Nc4nc(N5C[C@H](N)C[C@H](N)C5)nc(N5C[C@H](N)C[C@H](N)C5)n4)cc2)cn3C2CC2)CC1.Cl
IC50 (Escherichia coli [1]): 1.3 µM
MIC (Pseudomonas aeruginosa [2]): 2 µg/mL
MIC (Escherichia coli [3]): ≤ 0.5 µg/mL

Cl.N[C@@H]1C[C@H](N)CN(c2nc3nc(Nc4ccc(NC(=O)c5ccc6ccccc6c5O)cc4)nc(N4C[C@H](N)C[C@H](N)C4)c3[nH]2)C1
IC50 (Escherichia coli [1]): 18 µM
MIC (Pseudomonas aeruginosa [2]): 2 µg/mL
MIC (Escherichia coli [3]): 1 µg/mL

Cl.N[C@@H]1C[C@H](N)CN(c2nc(Nc3ccc(NC(=O)c4ccc5cccnc5c4O)cc3)nc(N3C[C@H](N)C[C@H](N)C3)n2)C1
MIC (Pseudomonas aeruginosa [2]): 2 µg/mL
MIC (Escherichia coli [3]): 4 µg/mL

Cl.N[C@@H]1C[C@H](N)CN(c2nc(Nc3ccc(NC(=O)c4ccc5ccccc5c4)cc3)nc(N3C[C@H](N)C[C@H](N)C3)n2)C1
IC50 (Escherichia coli [1]): 24 µM
MIC (Pseudomonas aeruginosa [2]): ≤ 0.5 µg/mL
MIC (Escherichia coli [3]): 1 µg/mL

Cl.N[C@@H]1C[C@H](N)CN(c2cc(Nc3ccc(NC(=O)c4ccc5ccccc5c4O)cc3)nc(N3C[C@H](N)C[C@H](N)C3)n2)C1
IC50 (Escherichia coli [1]): 18 µM
MIC (Pseudomonas aeruginosa [2]): 8 µg/mL
MIC (Escherichia coli [3]): ≤ 0.5 µg/mL

Cl.N[C@@H]1C[C@H](N)CN(c2nc(N3C[C@H](N)C[C@H](N)C3)c3[nH]c(Nc4ccc(NC(=O)c5cnc6ccccc6c5O)cc4)nc3n2)C1
MIC (Pseudomonas aeruginosa [2]): 1 µg/mL
MIC (Escherichia coli [3]): 1 µg/mL

Cl.N[C@@H]1C[C@H](N)CN(c2nc(N3C[C@H](N)C[C@H](N)C3)c(Cl)c(Nc3ccc(NC(=O)C4=CN(C5CC5)C5C=C(N6CCNCC6)C(F)=CC5C4=O)cc3)c2Cl)C1 (stereo not given in full)
IC50 (Escherichia coli [1]): 0.8 µM
MIC (Pseudomonas aeruginosa [2]): 8 µg/mL
MIC (Escherichia coli [3]): 8 µg/mL

CC1COc2c(N3CCNCC3)c(F)cc3c(=O)c(C(=O)Nc4ccc(Nc5nc(N6C[C@H](N)C[C@H](N)C6)nc(N6C[C@H](N)C[C@H](N)C6)n5)cc4)cn1c23.Cl (stereo not given in full)
IC50 (Escherichia coli [1]): 1 µM
MIC (Pseudomonas aeruginosa [2]): 8 µg/mL
MIC (Escherichia coli [3]): 16 µg/mL

Cl.N[C@@H]1C[C@H](N)CN(c2nc(Nc3ccc(NC(=O)c4ccccc4O)c(O)c3)nc(N3C[C@H](N)C[C@H](N)C3)n2)C1
IC50 (Escherichia coli [1]): 11 µM
MIC (Pseudomonas aeruginosa [2]): 2 µg/mL
MIC (Escherichia coli [3]): 4 µg/mL

Cl.N[C@@H]1C[C@H](N)CN(c2nc(Nc3ccc(NC(=O)c4cnc5ccccc5c4O)cc3)nc(N3C[C@H](N)C[C@H](N)C3)n2)C1
IC50 (Escherichia coli [1]): 5 µM
MIC (Pseudomonas aeruginosa [2]): 1 µg/mL
MIC (Escherichia coli [3]): 4 µg/mL

Cl.N[C@@H]1C[C@H](N)CN(c2nc(Nc3ccc(NC(=O)c4ccc(Cl)cc4)c(O)c3)nc(N3C[C@H](N)C[C@H](N)C3)n2)C1
MIC50 (Pseudomonas aeruginosa [4]): 4 µg/mL
MIC80 (Pseudomonas aeruginosa [4]): 4 µg/mL
MIC90 (Pseudomonas aeruginosa [4]): 8 µg/mL

Cl.N[C@@H]1C[C@H](N)CN(c2nc(Nc3ccc(NC(=O)c4cccnc4O)c(O)c3)nc(N3C[C@H](N)C[C@H](N)C3)n2)C1
IC50 (Escherichia coli [1]): 4 µM
MIC (Pseudomonas aeruginosa [2]): ≤ 0.5 µg/mL
MIC (Escherichia coli [3]): 8 µg/mL

Cl.N[C@@H]1C[C@H](N)CN(c2nc(Nc3ccc(NC(=O)c4ncccc4O)c(O)c3)nc(N3C[C@H](N)C[C@H](N)C3)n2)C1
IC50 (Escherichia coli [1]): 10 µM
MIC (Pseudomonas aeruginosa [2]): 4 µg/mL
MIC (Escherichia coli [3]): 8 µg/mL

Cl.N[C@@H]1C[C@H](N)CN(c2cc(Nc3ccc(NC(=O)c4ccc5ccccc5c4O)cc3)cc(N3C[C@H](N)C[C@H](N)C3)n2)C1
IC50 (Escherichia coli [1]): 26 µM
MIC (Pseudomonas aeruginosa [2]): 1 µg/mL
MIC (Escherichia coli [3]): 2 µg/mL

Cl.N[C@@H]1C[C@H](N)CN(c2nc(Nc3ccc(NC(=O)c4cc(Cl)cnc4O)c(O)c3)nc(N3C[C@H](N)C[C@H](N)C3)n2)C1
Fold change (Escherichia coli [5]): 2
IC50 (Escherichia coli [1]): 3 µM
MIC (Pseudomonas aeruginosa [2]): ≤ 0.5 µg/mL
MIC (Escherichia coli [3]): 4 µg/mL

Cl.N[C@@H]1C[C@H](N)CN(c2nc(Nc3ccc(NC(=O)c4cnc5ccccc5c4O)c(Cl)c3)nc(N3C[C@H](N)C[C@H](N)C3)n2)C1
IC50 (Escherichia coli [1]): 24 µM
MIC (Pseudomonas aeruginosa [2]): 1 µg/mL
MIC (Escherichia coli [3]): 4 µg/mL

Cl.N[C@@H]1C[C@H](N)CN(c2cc(Nc3ccc(NC(=O)c4ccc5ccccc5c4O)cc3)nc(N3C[C@H](N)C[C@H](N)C3)c2)C1
IC50 (Escherichia coli [1]): 16 µM
MIC (Pseudomonas aeruginosa [2]): ≤ 0.5 µg/mL
MIC (Escherichia coli [3]): 2 µg/mL

CCn1cc(C(=O)Nc2ccc(Nc3nc(N4C[C@H](N)C[C@H](N)C4)nc(N4C[C@H](N)C[C@H](N)C4)n3)cc2)c(=O)c2ccc(C)nc21.Cl
IC50 (Escherichia coli [1]): 2 µM
MIC (Pseudomonas aeruginosa [2]): 2 µg/mL
MIC (Escherichia coli [3]): 4 µg/mL

CCn1cc(C(=O)Nc2ccc(Nc3nc(N4C[C@H](N)C[C@H](N)C4)nc(N4C[C@H](N)C[C@H](N)C4)n3)cc2)c(=O)c2cc3c(cc21)OCO3.Cl
IC50 (Escherichia coli [1]): 3 µM
MIC (Pseudomonas aeruginosa [2]): 1 µg/mL
MIC (Escherichia coli [3]): 1 µg/mL

Cl.N[C@@H]1C[C@H](N)CN(c2nc(Nc3ccc(NC(=O)c4cnc5ccccc5c4O)c(O)c3)nc(N3C[C@H](N)C[C@H](N)C3)n2)C1
IC50 (Escherichia coli [1]): 5 µM
MIC (Pseudomonas aeruginosa [2]): 1 µg/mL
MIC (Escherichia coli [3]): 1 µg/mL

Cl.N[C@@H]1C[C@H](N)CN(c2cc(Nc3ccc(NC(=O)c4ccc5ccccc5c4O)cc3)cc(N3C[C@H](N)C[C@H](N)C3)c2)C1
IC50 (Escherichia coli [1]): 12 µM
MIC (Pseudomonas aeruginosa [2]): 2 µg/mL
MIC (Escherichia coli [3]): 2 µg/mL

Cl.N[C@@H]1C[C@H](N)CN(c2nc(Nc3ccc(NC(=O)c4ccc5ccccc5c4O)cc3)nc(N3C[C@H](N)C[C@H](N)C3)n2)C1
IC50 (Escherichia coli [1]): 24 µM
MIC (Pseudomonas aeruginosa [2]): ≤ 0.5 µg/mL
MIC (Escherichia coli [3]): 1 µg/mL

NCC[C@H](O)C(=O)N[C@@H]1C[C@H](N)[C@@H](O[C@H]2O[C@H](CN)[C@@H](O)[C@H](O)[C@H]2O)[C@H](O)[C@H]1O[C@H]1O[C@H](CO)[C@@H](O)[C@H](N)[C@H]1O [AMIKACIN]
MIC50 (Pseudomonas aeruginosa [4]): 4 µg/mL (≈ 6.83 µM)
MIC80 (Pseudomonas aeruginosa [4]): 8 µg/mL (≈ 13.7 µM)
MIC90 (Pseudomonas aeruginosa [4]): 32 µg/mL (≈ 54.6 µM)

CC(C)(O/N=C(\C(=O)N[C@@H]1C(=O)N2C(C(=O)[O-])=C(C[n+]3ccccc3)CS[C@H]12)c1csc(N)n1)C(=O)O [CEFTAZIDIME]
MIC50 (Pseudomonas aeruginosa [4]): 2 µg/mL (≈ 3.66 µM)
MIC80 (Pseudomonas aeruginosa [4]): 8 µg/mL (≈ 14.6 µM)
MIC90 (Pseudomonas aeruginosa [4]): 16 µg/mL (≈ 29.3 µM)

O=C(N[C@H](CO)[C@H](O)c1ccc([N+](=O)[O-])cc1)C(Cl)Cl [CHLORAMPHENICOL]
MIC50 (Pseudomonas aeruginosa [4]): > 128 µg/mL
MIC80 (Pseudomonas aeruginosa [4]): > 128 µg/mL
MIC90 (Pseudomonas aeruginosa [4]): > 128 µg/mL

C[C@@H](O)[C@H]1C(=O)N2C(C(=O)O)=C(SCCNC=N)C[C@H]12 [IMIPENEM ANHYDROUS]
MIC50 (Pseudomonas aeruginosa [4]): 2 µg/mL (≈ 6.68 µM)
MIC80 (Pseudomonas aeruginosa [4]): 16 µg/mL (≈ 53.4 µM)
MIC90 (Pseudomonas aeruginosa [4]): 16 µg/mL (≈ 53.4 µM)

CCn1cc(C(=O)O)c(=O)c2ccc(C)nc21 [NALIDIXIC ACID]
IC50 (Escherichia coli [1]): > 100 µM

CCN1CCN(C(=O)N[C@@H](C(=O)N[C@@H]2C(=O)N3[C@@H]2SC(C)(C)[C@@H]3C(=O)O)c2ccccc2)C(=O)C1=O [PIPERACILLIN]
MIC50 (Pseudomonas aeruginosa [4]): 8 µg/mL (≈ 15.5 µM)
MIC80 (Pseudomonas aeruginosa [4]): 32 µg/mL (≈ 61.8 µM)
MIC90 (Pseudomonas aeruginosa [4]): 64 µg/mL (≈ 124 µM)

CN(C)[C@@H]1C(O)=C(C(N)=O)C(=O)[C@@]2(O)C(O)=C3C(=O)c4c(O)cccc4[C@@](C)(O)[C@H]3C[C@@H]12 [TETRACYCLINE]
MIC50 (Pseudomonas aeruginosa [4]): 32 µg/mL (≈ 72 µM)
MIC80 (Pseudomonas aeruginosa [4]): 64 µg/mL (≈ 144 µM)
MIC90 (Pseudomonas aeruginosa [4]): 64 µg/mL (≈ 144 µM)
